An excerpt weighted towards active compounds, which were near 3.8% of everything screened.
rCAG RNA binder: r(CAG) repeat RNA binding; TO-PRO-1 dye displacement fluorescence; inhibition, % at 3 µM; 1.3% of 370,000 active;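 active means inhibition above the plate cutoff, the mean of all test compounds on that plate plus 3 SD, cut at about 35% in these data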;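 further: higher means more dye released from RNA so lower well fluorescence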
MPTP inh: permeability transition pore inhibition; inhibition, % at 10 µM; isolated mouse mitochondria, Ca2+ swelling absorbance, 30 min; 1.4% of 360,000 active; AID 602449;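 active means inhibition of 50% or more, scaled per plate between neutral and stimulator controls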
T cell modulator: T cell immune modulators affecting CD8 T cell-vesicle binding; 2C CD8+ T cell-vesicle binding, flow cytometry; active compounds read low; response (vesicle binding), % at 7 µM; 0.068% of 330,000 active; AID 2052;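 active means response, share of CD8 T cells binding vesicles, and their 90th percentile fluorescence all below set limits, cut at about 80% in these data, passing the limit was not always enough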;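 further: values below 100% mean blocked vesicle binding to the CD8+ T cells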
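Assay system: 2C TCR transgenic mouse naive CD8+ T cells, MACS-purified | Read-out: CD8+ gate FL2 mean fluorescence as % of same-row positive control | Signal: High-throughput flow cytometry with anti-B7-1 and anti-CD8 staining | Timing: Binding step 1.5 h, 37 °C, antibody labelling 20 min, ice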
B2AR ag: human beta-2 adrenergic receptor agonism by FAP. Am2.2-beta2AR cells, FAP receptor internalization, flow cytometry. response, % (no concentration beside the values). 0.43% of 340,000 active. AID 504454;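 active means response above a set limit, near 3 SD of response in nonfluorescent compounds, cut at about 42% in these data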
Target sequence (P07550 whole entry, looked up): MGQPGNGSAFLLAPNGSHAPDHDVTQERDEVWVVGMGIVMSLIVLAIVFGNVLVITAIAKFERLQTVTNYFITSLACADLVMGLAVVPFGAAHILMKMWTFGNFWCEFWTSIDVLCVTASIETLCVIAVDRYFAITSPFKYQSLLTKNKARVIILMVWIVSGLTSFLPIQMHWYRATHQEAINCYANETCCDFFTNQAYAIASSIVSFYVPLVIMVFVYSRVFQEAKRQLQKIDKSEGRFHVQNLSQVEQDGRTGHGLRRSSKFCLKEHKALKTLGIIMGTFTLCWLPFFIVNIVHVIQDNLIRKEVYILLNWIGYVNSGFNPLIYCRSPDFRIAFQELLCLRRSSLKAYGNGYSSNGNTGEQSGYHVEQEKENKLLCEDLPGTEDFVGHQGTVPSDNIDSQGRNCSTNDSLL
Exocytosis inh: blocks lytic granule exocytosis. inhibition, % at 10 µM. TALL-104 LAMP-1 surface exposure, flow cytometry; cells stimulated with thapsigargin and PMA. 0.66% of 360,000 active. AID 651702;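 active means inhibition above about 55%, limit read from the data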
V-ATPase pH: alters yeast V-ATPase proton transport; S. cerevisiae, pHLuorin cytosolic pH fluorescence; response, % at 10 µM; 0.37% of 350,000 active; in the data active means response mostly above about 7.3%, no sharp cut-off; inactive means mostly below about 5.4%; further: actives read high
Rh123 counter: mitochondrial membrane potential, counter-screen | 78% of 5,000 active | isolated mitochondria, Rhodamine 123 fluorescence | inhibition, % at 10 µM | shares compounds with MPTP inh; in the data active means inhibition above about 22%
MPTP swell DR: dose response confirmation of mitochondrial permeability transition pore inhibitors; isolated mitochondria swelling, absorbance; 58% of 780 active; shares compounds with MPTP inh; IC50, µM; in the data active means IC50 below about 20 µM
MPTP counter DR: counter-screen for mitochondrial permeability transition pore inhibitors, dose response; shares compounds with MPTP inh; isolated mitochondria counterscreen, fluorescence read-out; IC50, µM; 49% of 780 active; AID 651564; in the data active means IC50 below about 80 µM
Of the large screens only hits and unclear results are named; the others gave an inactive call (follow-up assays come after a bar, where shown); ! = not confirmed by another sample.

CN1CCCCC(NC(=O)c2ccc(F)c(F)c2)C1=O (configuration not stated)	none (no result: MPTP inh, T cell modulator, B2AR ag, Exocytosis inh, V-ATPase pH)
Cc1oc(C(C)(C)C)cc1C(=O)NCc1ccc2c(c1)OCO2	MPTP inh 63 | Rh123 counter 28
CCCC(C)NC(=O)COc1ccc(Sc2ccc(OCC(=O)NC(C)CCC)cc2)cc1 (configuration not stated)	MPTP inh 78 | Rh123 counter 34
S=C(NCc1ccccc1)Nc1cccc(Cl)c1	MPTP inh 97 | Rh123 counter 101
O=S(=O)(c1cc(F)ccc1F)N1CCN(c2ncnc3ccccc23)CC1	MPTP inh 95 | Rh123 counter 92
COc1ccccc1NC(=S)OC1CCC12CCC(c1ccccc1)CC2 (configuration not stated)	none (no result: MPTP inh, T cell modulator, B2AR ag, Exocytosis inh, V-ATPase pH)
CC(C)C(=O)Nc1ccc(Cl)cc1-c1nc2ccccc2[nH]c1=O	none
Cc1sc2ncnc(Nc3ccc(N4CCOCC4)cc3)c2c1-c1ccccc1	none
CC1CCc2nc3sc4c(c3c(N)c2C1)CCCC4 (configuration not stated)	MPTP inh 88 | Rh123 counter 81
CC(C)C[C@H]1COc2cc(N3CCSCC3)ccc2S(=O)(=O)N1C	none (no result: MPTP inh, T cell modulator, B2AR ag, Exocytosis inh, V-ATPase pH)
O=C1/C(=C\c2cccc(O)c2)SC(=S)N1Cc1ccccc1	none
C[C@H](CO)N1C[C@H](C)[C@H](CN(C)C(=O)Nc2cccc3ccccc23)Oc2ncc(Br)cc2C1=O	none (no result: MPTP inh, T cell modulator, B2AR ag, Exocytosis inh, V-ATPase pH)
Nc1c2c(nc3sc4c(c13)CCCCC4)CCCCC2	MPTP inh 78 | Rh123 counter 93
CCCCCCCCN1CN2Cc3ccc(C)cc3C2CS1(=O)=O (configuration not stated)	none (no result: MPTP inh, T cell modulator, B2AR ag, Exocytosis inh, V-ATPase pH)
CN(C)CCCNc1oc(-c2ccccc2Cl)nc1S(=O)(=O)c1ccc(F)cc1	none
N=c1oc2cc(O)ccc2cc1C(=O)Nc1ccccn1	none (no result: rCAG RNA binder, MPTP inh, B2AR ag, Exocytosis inh, V-ATPase pH)
O=C(Nc1cccc(Cl)c1)NC1CC2CCC1C2 (configuration not stated)	MPTP inh 55 | Rh123 counter 84
COC(=O)[C@H](C(C)C)N1Cc2nnn(Cc3ccc(C)cc3)c2-c2ccccc2S1(=O)=O	none (no result: MPTP inh, T cell modulator, B2AR ag, Exocytosis inh, V-ATPase pH)
CCc1ccc(NC(=O)[C@H](Cc2c[nH]c3ccccc23)NC(=O)[C@@H]2Cc3ccccc3CN2)cc1	MPTP inh 72 | Rh123 counter inactive | MPTP swell DR 7.6 | MPTP counter DR inactive
O=C(CSc1nc2ccccc2c(=O)n1CCCN1CCOCC1)Nc1ccc(Br)cc1	none
N#CCC(=O)NCCCOC(=O)Nc1ccc(Cl)c(Cl)c1	MPTP inh 79 | Rh123 counter 86
C=CCc1cccc(/C=N/NC(=O)C(C)Nc2cccc(C)c2)c1O (configuration not stated)	MPTP inh 73 | Rh123 counter 61
CCOc1ccccc1-c1cc(-c2ccc(OC)cc2)nc2c1c(=O)n(C)c(=O)n2C	MPTP inh 83 | Rh123 counter inactive | MPTP swell DR inactive | MPTP counter DR inactive
COc1ccc(S[C@]2(C(=O)N3CCCC3)CC(=O)N(C(=O)c3ccccc3)[C@@H]2c2ccc(OC)cc2)cc1	none (no result: MPTP inh, T cell modulator, B2AR ag, Exocytosis inh, V-ATPase pH)
C/C(=N\N=C(c1ccccc1)c1ccccc1)c1ccco1	MPTP inh 93 (no result: rCAG RNA binder) | Rh123 counter inactive
CCCCNC(=O)C[C@H]1C[C@@]2(C(=O)OC)C(=C[C@H](C(C)C)O[C@@H]2C2CC2)N(Cc2cccc3ccccc23)C1=O	none (no result: MPTP inh, T cell modulator, B2AR ag, Exocytosis inh, V-ATPase pH)
CN1CCN(c2ccc(-c3cccc(NC(=O)COc4ccc(Cl)cc4)c3)nn2)CC1	none
COCC(C)n1c(-c2ccc3c(c2)NC(=O)CO3)csc1=Nc1ccc(OC(F)F)cc1 (configuration not stated)	MPTP inh 70.3! | Rh123 counter 53.6
Cc1ccc(NC(=O)CN2C(=O)S/C(=C\c3ccc(-c4cccc(C(=O)O)c4C)o3)C2=O)cc1	none (no result: rCAG RNA binder, MPTP inh, B2AR ag, Exocytosis inh, V-ATPase pH)
Nc1nc2c(s1)CCCCCCCCCC2	none
O=Cc1cc(N=Nc2ccc(S(=O)(=O)O)cc2)ccc1O	none
CC(C)NC(=S)N/N=C/c1cc(Br)ccc1O	MPTP inh 93 | Rh123 counter 61
CC(=O)NS(=O)(=O)c1ccc(NC(=O)c2cc(-c3cccs3)nc3ccccc23)cc1	none
CN(C)CCN(C(=O)/C=C/c1cccs1)c1nc2ccc(F)cc2s1	MPTP inh 72 | Rh123 counter inactive | MPTP swell DR 13 | MPTP counter DR inactive
Cc1cccc(NC(=O)Cn2cc(C(=O)C3CC3)c3ccccc32)c1C	MPTP inh 56 | Rh123 counter 51
Cc1ccc(Cc2c(C)c(C#N)c3[nH]c4ccccc4n3c2=O)cc1	MPTP inh 88.6 | Rh123 counter 70.2
CC(=O)Nc1ccc(S(=O)(=O)Nc2ccc3nc(C)sc3c2)cc1	MPTP inh 59 | Rh123 counter 83
COC(=O)C1CN(Cc2ccc(C)cc2)CCS(=O)(=O)N1Cc1cn(Cc2ccc(F)cc2)nn1 (configuration not stated)	none (no result: MPTP inh, T cell modulator, B2AR ag, Exocytosis inh, V-ATPase pH)
NC(=O)/C(N=Nc1ccccc1)=N/Nc1ccccc1	none
COc1ccc(CC(NC(C)=O)C(=O)N2CCN(C(=O)Nc3ccc(Cl)cc3)CC2)cc1OC (configuration not stated)	MPTP inh 55 | Rh123 counter 73
COc1ccc(C(=O)Oc2c(CN3CCOCC3)cc(Cl)c3cccnc23)cc1	none
CN1CCN(C(=O)c2ccc3c(=O)n(Cc4ccc(Cl)cc4)c(=S)[nH]c3c2)CC1	MPTP inh 93 | Rh123 counter inactive | MPTP swell DR 18 | MPTP counter DR inactive
Cc1csc2ncnc(N3CCN(C(=S)Nc4ccc(F)cc4F)CC3)c12	MPTP inh 82 | Rh123 counter 75
Cc1sc(NC(=O)CCCC(=O)O)c(C(N)=O)c1-c1ccccc1	none
CCOP(=O)(OCC)C(NC(=O)Nc1ccc(Cl)c(Cl)c1)c1ccccc1 (configuration not stated)	MPTP inh 60 | Rh123 counter 56
COC(=O)[C@]12C[C@H](CC(=O)NCCCCc3ccccc3)C(=O)N(Cc3cccc4ccccc34)C1=C[C@H](C1CCCC1)O[C@@H]2C	none (no result: MPTP inh, T cell modulator, B2AR ag, Exocytosis inh, V-ATPase pH)
CC(C)(C)OC(=O)N1CCC[C@@H]1C(=O)N1CCC[C@H]1C(=O)NCc1ccccc1	none (no result: MPTP inh, T cell modulator, B2AR ag, Exocytosis inh, V-ATPase pH)
Cc1ccc2nc(-c3ccc(NS(=O)(=O)c4ccccc4)cc3)sc2c1	none
O=C(c1ccccc1Cl)N1CCC(Oc2cccnc2)CC1	none (no result: MPTP inh, T cell modulator, B2AR ag, Exocytosis inh, V-ATPase pH)
Cc1ccc(NC(=O)c2cc(S(=O)(=O)NCCC3=CCCCC3)ccc2F)cc1F	MPTP inh 82.7 | Rh123 counter 78.3

Screening data: PubChem BioAssay, several laboratories
